# Reference: ChEMBL document CHEMBL1154352, “Toll-like receptor 7 selective synthetic oligoribonucleotide agonists: synthesis and structure-activity relationship studies” (J Med Chem, 2009)
# Active and inactive are the calls of the source. The calls are words filed in the database; no cut-off is given here.
# Assays:
# [1] = biological target: T1, Toll-like receptor 7 (Homo sapiens) (UniProt Q9NYK1); test: Activation of human TLR7 expressed in HEK293XL assessed as fold induction of NF-kappaB activity at 50 ug/ml after 18 hrs by reporter gene assay relative to control
# T1 sequence (whole entry): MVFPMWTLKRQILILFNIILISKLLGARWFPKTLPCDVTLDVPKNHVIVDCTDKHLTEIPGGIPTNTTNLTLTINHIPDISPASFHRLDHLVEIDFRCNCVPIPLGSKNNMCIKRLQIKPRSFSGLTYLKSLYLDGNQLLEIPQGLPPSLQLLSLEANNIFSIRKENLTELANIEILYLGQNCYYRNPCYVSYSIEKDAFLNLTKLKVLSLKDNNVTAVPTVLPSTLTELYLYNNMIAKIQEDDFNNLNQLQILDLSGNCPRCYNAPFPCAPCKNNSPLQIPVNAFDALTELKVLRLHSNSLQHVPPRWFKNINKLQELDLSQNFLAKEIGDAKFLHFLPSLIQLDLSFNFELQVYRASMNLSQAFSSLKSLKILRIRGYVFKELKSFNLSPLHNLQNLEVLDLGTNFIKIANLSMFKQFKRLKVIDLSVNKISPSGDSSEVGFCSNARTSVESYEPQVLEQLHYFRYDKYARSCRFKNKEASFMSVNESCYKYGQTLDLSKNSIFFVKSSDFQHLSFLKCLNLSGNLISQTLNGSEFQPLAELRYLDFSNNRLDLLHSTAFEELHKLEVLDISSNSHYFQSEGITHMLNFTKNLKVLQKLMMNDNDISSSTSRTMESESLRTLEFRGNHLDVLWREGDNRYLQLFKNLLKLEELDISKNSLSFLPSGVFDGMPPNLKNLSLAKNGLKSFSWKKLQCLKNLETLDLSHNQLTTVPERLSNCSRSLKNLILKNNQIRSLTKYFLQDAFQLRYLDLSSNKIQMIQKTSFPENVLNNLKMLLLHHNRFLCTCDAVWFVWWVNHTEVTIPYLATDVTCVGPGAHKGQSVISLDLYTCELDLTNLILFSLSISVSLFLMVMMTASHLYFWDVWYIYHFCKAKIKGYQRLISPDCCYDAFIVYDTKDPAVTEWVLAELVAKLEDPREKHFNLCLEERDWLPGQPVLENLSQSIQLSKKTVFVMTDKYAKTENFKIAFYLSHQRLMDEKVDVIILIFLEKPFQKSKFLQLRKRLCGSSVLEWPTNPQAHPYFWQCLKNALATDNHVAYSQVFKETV
# Method in brief: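 HEK293 cells stably expressing human TLR7 or TLR8, transiently transfected with SEAP reporter plasmid; medium replaced, SIMRA compounds added, 18 h incubation. Supernatant SEAP measured by QuantiBlue; expressed as fold increase in NF-κB activity over PBS control. Tabulated data at 50 μg/mL, representative of three independent experiments.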
# Homo sapiens = species on record: Homo sapiens; test: Ratio of human TLR7 activity to human TLR8 activity
# Method in brief: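 TLR7/TLR8 ratio computed from fold NF-κB (SEAP reporter) activation in HEK293 cells stably expressing human TLR7 versus TLR8, compounds at 50 μg/mL, 18 h exposure; representative of three independent experiments.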
# [2] = biological target: T2, Toll-like receptor 9 (Mus musculus) (UniProt Q9EQU3); test: Activation of mouse TLR9 expressed in HEK293 assessed as induction of NF-kappaB activity reporter gene assay; format: cell-based
# T2 sequence (whole entry): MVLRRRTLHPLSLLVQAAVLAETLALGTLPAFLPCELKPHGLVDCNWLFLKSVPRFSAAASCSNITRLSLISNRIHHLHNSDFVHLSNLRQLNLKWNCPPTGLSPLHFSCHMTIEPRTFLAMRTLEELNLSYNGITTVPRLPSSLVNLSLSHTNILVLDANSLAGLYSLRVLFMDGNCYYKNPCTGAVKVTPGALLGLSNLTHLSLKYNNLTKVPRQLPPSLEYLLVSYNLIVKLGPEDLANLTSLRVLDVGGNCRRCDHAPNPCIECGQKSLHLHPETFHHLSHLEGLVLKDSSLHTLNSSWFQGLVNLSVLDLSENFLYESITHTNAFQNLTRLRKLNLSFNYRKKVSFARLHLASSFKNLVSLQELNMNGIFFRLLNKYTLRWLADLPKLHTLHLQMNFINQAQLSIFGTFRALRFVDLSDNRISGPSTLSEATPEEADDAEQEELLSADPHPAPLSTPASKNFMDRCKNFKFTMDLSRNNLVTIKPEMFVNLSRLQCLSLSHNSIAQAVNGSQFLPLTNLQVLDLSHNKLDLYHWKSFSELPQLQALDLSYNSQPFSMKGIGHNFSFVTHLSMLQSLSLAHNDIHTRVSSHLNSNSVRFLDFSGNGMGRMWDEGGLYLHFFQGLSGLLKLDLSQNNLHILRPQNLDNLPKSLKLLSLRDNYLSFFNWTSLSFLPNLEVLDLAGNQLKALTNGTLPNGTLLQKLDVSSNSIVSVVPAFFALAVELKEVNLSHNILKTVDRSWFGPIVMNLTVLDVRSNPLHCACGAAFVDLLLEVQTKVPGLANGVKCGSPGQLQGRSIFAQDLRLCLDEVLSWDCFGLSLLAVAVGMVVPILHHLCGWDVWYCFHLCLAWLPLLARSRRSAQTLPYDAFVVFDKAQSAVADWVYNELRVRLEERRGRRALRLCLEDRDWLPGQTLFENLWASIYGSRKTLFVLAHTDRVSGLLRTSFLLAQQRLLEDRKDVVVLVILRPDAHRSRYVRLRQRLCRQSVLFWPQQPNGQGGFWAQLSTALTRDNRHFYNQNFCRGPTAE
# Splenocyte [3] = test: Immunomodulatory activity in C57BL/6 mouse splenocytes bearing TLR7 receptor assessed as IL6 release at 100 ug/ml after 24 hrs by ELISA; format: functional, cell-based
# Method in brief: (§1)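 C57BL/6 splenocytes in RPMI 1640 with 10% FBS, penicillin/streptomycin, 2 mM L-glutamine, plated at 5 × 10^6 cells/mL; compounds in PBS added, 37 °C for 24 h. Supernatant IL-12 and IL-6 by ELISA; representative of three independent experiments.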
# Splenocyte [4] = test: Immunomodulatory activity in C57BL/6 mouse splenocytes bearing TLR7 receptor assessed as IL12 release at 100 ug/ml after 24 hrs by ELISA; format: functional, cell-based; method in brief: as §1
# PBMC [5] = test: Immunomodulatory activity in human PBMC assessed as induction of IL12 at 100 ug/ml after 24 hrs; format: functional, cell-based
# Method in brief: (§2)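 Human PBMCs plated at 5 × 10^6 cells/mL; compounds dissolved in PBS added at various concentrations, 37 °C for 24 h. Supernatant cytokines/chemokines quantified with human Luminex multiplex kit.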
# PBMC [6] = test: Immunomodulatory activity in human PBMC assessed as induction of TNFalpha at 100 ug/ml after 24 hrs; format: functional, cell-based; method in brief: as §2
# PBMC [7] = test: Immunomodulatory activity in human PBMC assessed as induction of IFN-alpha at 100 ug/ml after 24 hrs
SMILES,fold change (FC) [1],Ratio (Homo sapiens),Activity [2],Activity (Splenocyte [3]),Activity (Splenocyte [4]),Activity (PBMC [5]) [pg/mL],Activity (PBMC [6]) [pg/mL],IFN-alpha (PBMC [7]) [pg/mL]
Nc1ccn([C@@H]2O[C@H](COP(=O)(S)O[C@H]3[C@@H](O)[C@H](n4cnc5c(N)ncnc54)O[C@@H]3CO)[C@@H](OP(=O)(S)OC[C@H]3O[C@@H](n4ccc(=O)[nH]c4=O)[C@H](O)[C@@H]3OP(=O)(S)OC[C@H]3O[C@@H](n4ccc(=O)[nH]c4=O)[C@H](O)[C@@H]3OP(=O)(S)OC[C@H]3O[C@@H](n4ccc5c(=O)[nH]c(N)nc54)[C@H](O)[C@@H]3OP(=O)(S)OC[C@H]3O[C@@H](n4cnc5c(N)ncnc54)[C@H](O)[C@@H]3OP(=O)(S)OC[C@H]3O[C@@H](n4cnc5c(N)ncnc54)[C@H](O)[C@@H]3OP(=O)(S)OC[C@H]3O[C@@H](n4ccc5c(=O)[nH]c(N)nc54)[C@H](O)[C@@H]3OP(=O)(S)OC[C@H]3O[C@@H](n4ccc(N)nc4=O)[C@H](O)[C@@H]3OP(=O)(S)OC[C@H]3O[C@@H](n4ccc(=O)[nH]c4=O)[C@H](O)[C@@H]3OP(=O)(S)OC[C@H]3O[C@@H](n4ccc(=O)[nH]c4=O)[C@H](O)[C@@H]3OP(=O)(S)OCC(O)COP(=O)(S)O[C@H]3[C@@H](O)[C@H](n4ccc(=O)[nH]c4=O)O[C@@H]3COP(=O)(S)O[C@H]3[C@@H](O)[C@H](n4ccc(=O)[nH]c4=O)O[C@@H]3COP(=O)(S)O[C@H]3[C@@H](O)[C@H](n4ccc(N)nc4=O)O[C@@H]3COP(=O)(S)O[C@H]3[C@@H](O)[C@H](n4ccc5c(=O)[nH]c(N)nc54)O[C@@H]3COP(=O)(S)O[C@H]3[C@@H](O)[C@H](n4cnc5c(N)ncnc54)O[C@@H]3COP(=O)(S)O[C@H]3[C@@H](O)[C@H](n4cnc5c(N)ncnc54)O[C@@H]3COP(=O)(S)O[C@H]3[C@@H](O)[C@H](n4ccc5c(=O)[nH]c(N)nc54)O[C@@H]3COP(=O)(S)O[C@H]3[C@@H](O)[C@H](n4ccc(=O)[nH]c4=O)O[C@@H]3COP(=O)(S)O[C@H]3[C@@H](O)[C@H](n4ccc(=O)[nH]c4=O)O[C@@H]3COP(=O)(S)O[C@H]3[C@@H](O)[C@H](n4ccc(N)nc4=O)O[C@@H]3COP(=O)(S)O[C@H]3[C@@H](O)[C@H](n4cnc5c(N)ncnc54)O[C@@H]3CO)[C@H]2O)c(=O)n1 (stereo partly specified),23.7,11.9,inactive,Active,Active,442,170,218
Nc1ccn([C@@H]2O[C@H](COP(=O)(S)O[C@H]3[C@@H](O)[C@H](n4cnc5c(N)ncnc54)O[C@@H]3COP(=O)(S)O[C@H]3[C@@H](O)[C@H](n4ccc5c(=O)[nH]c(N)nc54)O[C@@H]3COP(=O)(S)O[C@H]3[C@@H](O)[C@H](n4ccc(=O)[nH]c4=O)O[C@@H]3COP(=O)(S)O[C@H]3[C@@H](O)[C@H](n4ccc5c(=O)[nH]c(N)nc54)O[C@@H]3COP(=O)(S)O[C@H]3[C@@H](O)[C@H](n4cnc5c(N)ncnc54)O[C@@H]3COP(=O)(S)O[C@H]3[C@@H](O)[C@H](n4cnc5c(N)ncnc54)O[C@@H]3CO)[C@@H](OP(=O)(S)OC[C@H]3O[C@@H](n4ccc5c(=O)[nH]c(N)nc54)[C@H](O)[C@@H]3OP(=O)(S)OC[C@H]3O[C@@H](n4cnc5c(N)ncnc54)[C@H](O)[C@@H]3OP(=O)(S)OC[C@H]3O[C@@H](n4ccc(=O)[nH]c4=O)[C@H](O)[C@@H]3OP(=O)(S)OC[C@H]3O[C@@H](n4ccc(=O)[nH]c4=O)[C@H](O)[C@@H]3OP(=O)(S)OCC(O)COP(=O)(S)O[C@H]3[C@@H](O)[C@H](n4ccc(=O)[nH]c4=O)O[C@@H]3COP(=O)(S)O[C@H]3[C@@H](O)[C@H](n4ccc(=O)[nH]c4=O)O[C@@H]3COP(=O)(S)O[C@H]3[C@@H](O)[C@H](n4cnc5c(N)ncnc54)O[C@@H]3COP(=O)(S)O[C@H]3[C@@H](O)[C@H](n4ccc5c(=O)[nH]c(N)nc54)O[C@@H]3COP(=O)(S)O[C@H]3[C@@H](O)[C@H](n4ccc(N)nc4=O)O[C@@H]3COP(=O)(S)O[C@H]3[C@@H](O)[C@H](n4cnc5c(N)ncnc54)O[C@@H]3COP(=O)(S)O[C@H]3[C@@H](O)[C@H](n4ccc5c(=O)[nH]c(N)nc54)O[C@@H]3COP(=O)(S)O[C@H]3[C@@H](O)[C@H](n4ccc(=O)[nH]c4=O)O[C@@H]3COP(=O)(S)O[C@H]3[C@@H](O)[C@H](n4ccc5c(=O)[nH]c(N)nc54)O[C@@H]3COP(=O)(S)O[C@H]3[C@@H](O)[C@H](n4cnc5c(N)ncnc54)O[C@@H]3COP(=O)(S)O[C@H]3[C@@H](O)[C@H](n4cnc5c(N)ncnc54)O[C@@H]3CO)[C@H]2O)c(=O)n1 (stereo partly specified),17.5,21.9,inactive,Active,Active,400,15.7,254
